Laboratory results from ChEMBL document CHEMBL4811251 (Eur J Med Chem, 2021).
pKi: −log10 of the molar value. Blank lines part the entries; values can stand above or below the compound they belong to. Activity calls are given as the source filed them. The rule behind the calls is not given here.

Assays:
CDK8/Cyclin C = CDK8/Cyclin C (Homo sapiens, UniProt P49336); assay: Inhibition of CDK8/Cyclin C (unknown origin) using RBER-CHKtide as substrate in presence of [33P]gammaATP incubated for 60 mins by microplate scintillation counter analysis
MV4-11 = assay: Antiproliferative activity against human MV4-11 cells assessed as growth inhibition after 72 hrs by resazurin assay; assay type: functional
Summary of the method: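 MV4-11 cells kept at 37 °C with 5% CO2 in ATCC-recommended medium plus 10% FBS. In-house resazurin viability assay after 72 h exposure. GI50 reported as mean ± standard deviation from at least two replicates.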

[1] = Half life in Sprague-Dawley rat at 5 mg/kg, iv measured upto 24 hrs by LC/MS/MS analysis; assay type: ADME, organism-based; conditions: in vivo
[2] = Volume of distribution at steady state in Sprague-Dawley rat at 5 mg/kg, iv measured upto 24 hrs by LC/MS/MS analysis; assay type: ADME, organism-based; conditions: in vivo, read-out: Vdss
[3] = Tmax in BALB/c mouse at 2 mg/kg, iv measured upto 24 hrs by LC/MS/MS analysis; assay type: ADME, organism-based; conditions: in vivo
[4] = Cmax in Sprague-Dawley rat at 5 mg/kg, iv measured upto 24 hrs by LC/MS/MS analysis; assay type: ADME, organism-based; parameters: route intravenous, dose 5 mg/kg, time <=24; conditions: in vivo
[5] = Volume of distribution at steady state in BALB/c mouse at 2 mg/kg, iv measured upto 24 hrs by LC/MS/MS analysis; assay type: ADME, organism-based; conditions: in vivo, read-out: Vdss
[6] = AUC in Sprague-Dawley rat at 5 mg/kg, iv measured upto 24 hrs by LC/MS/MS analysis; assay type: ADME, organism-based; parameters: route intravenous, dose 5 mg/kg, time <=24; conditions: in vivo
[7] = Half life in Sprague-Dawley rat at 20 mg/kg, po measured upto 24 hrs by LC/MS/MS analysis; assay type: ADME, organism-based; conditions: in vivo
[8] = Oral bioavailability in Sprague-Dawley rat at 20 mg/kg measured upto 24 hrs by LC/MS/MS analysis; assay type: ADME, organism-based; conditions: in vivo
[9] = AUC in Sprague-Dawley rat at 20 mg/kg, po measured upto 24 hrs by LC/MS/MS analysis; assay type: ADME, organism-based; parameters: route oral, dose 20 mg/kg, time <=24; conditions: in vivo
[10] = Cmax in BALB/c mouse at 10 mg/kg, po measured upto 24 hrs by LC/MS/MS analysis; assay type: ADME, organism-based; parameters: route oral, dose 10 mg/kg, time <=24; conditions: in vivo
[11] = Half life in BALB/c mouse at 10 mg/kg, po measured upto 24 hrs by LC/MS/MS analysis; assay type: ADME, organism-based; conditions: in vivo
[12] = Tmax in Sprague-Dawley rat at 5 mg/kg, iv measured upto 24 hrs by LC/MS/MS analysis; assay type: ADME, organism-based; conditions: in vivo
[13] = Half life in BALB/c mouse at 2 mg/kg, iv measured upto 24 hrs by LC/MS/MS analysis; assay type: ADME, organism-based; conditions: in vivo
[14] = Cmax in BALB/c mouse at 2 mg/kg, iv measured upto 24 hrs by LC/MS/MS analysis; assay type: ADME, organism-based; parameters: route intravenous, dose 2 mg/kg, time <=24; conditions: in vivo
[15] = Clearance in BALB/c mouse at 2 mg/kg, iv measured upto 24 hrs by LC/MS/MS analysis; assay type: ADME, organism-based; conditions: in vivo
[16] = Clearance in Sprague-Dawley rat at 5 mg/kg, iv measured upto 24 hrs by LC/MS/MS analysis; assay type: ADME, organism-based; conditions: in vivo
[17] = AUC in BALB/c mouse at 10 mg/kg, po measured upto 24 hrs by LC/MS/MS analysis; assay type: ADME, organism-based; parameters: route oral, dose 10 mg/kg, time <=24; conditions: in vivo
[18] = AUC in BALB/c mouse at 2 mg/kg, iv measured upto 24 hrs by LC/MS/MS analysis; assay type: ADME, organism-based; parameters: route intravenous, dose 2 mg/kg, time <=24; conditions: in vivo
[19] = Cmax in Sprague-Dawley rat at 20 mg/kg, po measured upto 24 hrs by LC/MS/MS analysis; assay type: ADME, organism-based; parameters: route oral, dose 20 mg/kg, time <=24; conditions: in vivo
[20] = Tmax in Sprague-Dawley rat at 20 mg/kg, po measured upto 24 hrs by LC/MS/MS analysis; assay type: ADME, organism-based; conditions: in vivo
[21] = Tmax in BALB/c mouse at 10 mg/kg, po measured upto 24 hrs by LC/MS/MS analysis; assay type: ADME, organism-based; conditions: in vivo
[22] = Oral bioavailability in BALB/c mouse at 10 mg/kg measured upto 24 hrs by LC/MS/MS analysis; assay type: ADME, organism-based; conditions: in vivo
[23] = molecular target: Protein kinase C theta (Homo sapiens) (UniProt Q04759); assay: Inhibition of PKC theta (unknown origin) assessed as residual activity at 1 uM relative to control
[24] = molecular target: CDK9/cyclin T1 (Homo sapiens) (UniProt O60563+P50750); assay: Inhibition of CDK9/Cyclin T1 (unknown origin) assessed as residual activity at 1 uM relative to control; assay type: protein-complex assay
[25] = molecular target: Glycogen synthase kinase-3 alpha (Homo sapiens) (UniProt P49840); assay: Inhibition of GSK3alpha (unknown origin) assessed as residual activity at 1 uM relative to control
[26] = molecular target: Glycogen synthase kinase-3 beta (Homo sapiens) (UniProt P49841); assay: Inhibition of GSK3beta (unknown origin) assessed as residual activity at 1 uM relative to control
[27] = molecular target: Cyclin-dependent kinase 1/cyclin B1 (Homo sapiens) (UniProt P06493+P14635); assay: Inhibition of CDK1/Cyclin B (unknown origin) assessed as residual activity at 1 uM relative to control; assay type: protein-complex assay
Cyclin-dependent kinase 1/cyclin B1 (Homo sapiens), sequence (P06493 whole entry, looked up): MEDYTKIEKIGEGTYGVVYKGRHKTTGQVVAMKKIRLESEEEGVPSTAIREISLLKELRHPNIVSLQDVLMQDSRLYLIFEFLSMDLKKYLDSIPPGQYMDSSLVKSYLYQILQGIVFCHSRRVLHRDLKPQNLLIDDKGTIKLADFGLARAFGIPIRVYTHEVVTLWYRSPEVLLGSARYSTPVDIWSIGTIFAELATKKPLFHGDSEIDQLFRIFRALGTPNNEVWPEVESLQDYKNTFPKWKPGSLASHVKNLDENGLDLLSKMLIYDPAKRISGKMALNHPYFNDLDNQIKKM
Cyclin-dependent kinase 1/cyclin B1 (Homo sapiens), sequence (P14635 whole entry, looked up): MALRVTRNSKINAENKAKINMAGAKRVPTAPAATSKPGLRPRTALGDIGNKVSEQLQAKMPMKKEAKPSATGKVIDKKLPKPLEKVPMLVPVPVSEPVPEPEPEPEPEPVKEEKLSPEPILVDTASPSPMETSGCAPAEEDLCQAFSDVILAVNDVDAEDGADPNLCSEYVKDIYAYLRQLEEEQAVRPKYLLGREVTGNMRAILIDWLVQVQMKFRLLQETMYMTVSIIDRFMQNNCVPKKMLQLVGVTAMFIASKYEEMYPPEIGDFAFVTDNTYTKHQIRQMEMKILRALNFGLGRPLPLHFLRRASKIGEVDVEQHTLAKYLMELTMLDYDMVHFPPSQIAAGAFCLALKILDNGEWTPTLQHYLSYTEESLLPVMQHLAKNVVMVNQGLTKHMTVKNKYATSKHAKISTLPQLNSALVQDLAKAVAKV

CDK8/Cyclin C, sequence (P49336 whole entry): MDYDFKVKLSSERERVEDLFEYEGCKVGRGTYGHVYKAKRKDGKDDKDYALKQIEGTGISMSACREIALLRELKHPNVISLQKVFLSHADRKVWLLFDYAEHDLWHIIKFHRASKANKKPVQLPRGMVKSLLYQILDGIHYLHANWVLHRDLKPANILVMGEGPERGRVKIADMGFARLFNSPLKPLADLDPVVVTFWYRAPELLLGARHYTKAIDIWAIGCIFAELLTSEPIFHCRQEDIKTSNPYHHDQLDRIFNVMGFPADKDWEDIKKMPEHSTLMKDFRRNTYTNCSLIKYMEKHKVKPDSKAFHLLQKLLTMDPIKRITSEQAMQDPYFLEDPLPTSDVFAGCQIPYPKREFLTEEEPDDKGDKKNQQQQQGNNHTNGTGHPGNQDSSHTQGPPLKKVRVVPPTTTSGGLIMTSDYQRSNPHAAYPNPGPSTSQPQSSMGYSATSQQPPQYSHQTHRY
CDK8/Cyclin C, sequence (P24863 whole entry, further chain): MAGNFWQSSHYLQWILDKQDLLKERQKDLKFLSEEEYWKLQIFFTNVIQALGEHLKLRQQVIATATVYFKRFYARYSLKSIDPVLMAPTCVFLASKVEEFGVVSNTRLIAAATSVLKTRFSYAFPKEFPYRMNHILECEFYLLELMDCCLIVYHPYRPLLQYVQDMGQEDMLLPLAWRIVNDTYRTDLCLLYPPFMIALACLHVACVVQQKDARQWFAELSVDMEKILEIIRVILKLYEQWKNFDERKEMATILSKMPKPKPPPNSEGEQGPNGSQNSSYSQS
Glycogen synthase kinase-3 beta (Homo sapiens), sequence (P49841 whole entry, looked up): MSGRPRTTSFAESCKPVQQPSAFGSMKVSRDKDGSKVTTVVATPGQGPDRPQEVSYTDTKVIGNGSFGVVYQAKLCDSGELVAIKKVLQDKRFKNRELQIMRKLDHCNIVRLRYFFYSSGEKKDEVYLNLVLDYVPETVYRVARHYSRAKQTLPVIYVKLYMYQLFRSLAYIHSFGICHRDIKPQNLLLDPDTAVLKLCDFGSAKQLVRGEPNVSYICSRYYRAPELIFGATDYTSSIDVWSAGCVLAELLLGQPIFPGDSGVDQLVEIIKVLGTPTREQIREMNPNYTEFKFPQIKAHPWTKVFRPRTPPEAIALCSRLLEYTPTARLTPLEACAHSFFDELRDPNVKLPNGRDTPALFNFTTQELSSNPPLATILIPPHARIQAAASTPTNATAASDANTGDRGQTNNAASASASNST
Protein kinase C theta (Homo sapiens), sequence (Q04759 whole entry, looked up): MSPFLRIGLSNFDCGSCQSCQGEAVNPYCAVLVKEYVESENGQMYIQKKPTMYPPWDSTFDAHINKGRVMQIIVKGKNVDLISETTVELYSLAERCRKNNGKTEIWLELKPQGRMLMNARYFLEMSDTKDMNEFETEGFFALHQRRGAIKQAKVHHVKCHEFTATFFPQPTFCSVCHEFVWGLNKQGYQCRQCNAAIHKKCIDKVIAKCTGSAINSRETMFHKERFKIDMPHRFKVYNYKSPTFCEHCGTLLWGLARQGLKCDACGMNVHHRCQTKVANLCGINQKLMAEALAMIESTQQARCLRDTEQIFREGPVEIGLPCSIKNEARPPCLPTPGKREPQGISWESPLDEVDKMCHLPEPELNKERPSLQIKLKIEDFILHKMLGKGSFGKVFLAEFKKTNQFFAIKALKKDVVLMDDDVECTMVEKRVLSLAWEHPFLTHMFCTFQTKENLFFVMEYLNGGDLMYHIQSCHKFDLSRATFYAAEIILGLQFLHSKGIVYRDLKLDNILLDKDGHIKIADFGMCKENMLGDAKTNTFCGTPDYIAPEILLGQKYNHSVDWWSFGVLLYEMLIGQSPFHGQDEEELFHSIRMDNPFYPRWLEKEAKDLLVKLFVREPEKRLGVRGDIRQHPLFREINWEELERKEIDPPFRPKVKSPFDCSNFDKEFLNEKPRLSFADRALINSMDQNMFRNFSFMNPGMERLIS
Glycogen synthase kinase-3 alpha (Homo sapiens), sequence (P49840 2-483 limits assumed): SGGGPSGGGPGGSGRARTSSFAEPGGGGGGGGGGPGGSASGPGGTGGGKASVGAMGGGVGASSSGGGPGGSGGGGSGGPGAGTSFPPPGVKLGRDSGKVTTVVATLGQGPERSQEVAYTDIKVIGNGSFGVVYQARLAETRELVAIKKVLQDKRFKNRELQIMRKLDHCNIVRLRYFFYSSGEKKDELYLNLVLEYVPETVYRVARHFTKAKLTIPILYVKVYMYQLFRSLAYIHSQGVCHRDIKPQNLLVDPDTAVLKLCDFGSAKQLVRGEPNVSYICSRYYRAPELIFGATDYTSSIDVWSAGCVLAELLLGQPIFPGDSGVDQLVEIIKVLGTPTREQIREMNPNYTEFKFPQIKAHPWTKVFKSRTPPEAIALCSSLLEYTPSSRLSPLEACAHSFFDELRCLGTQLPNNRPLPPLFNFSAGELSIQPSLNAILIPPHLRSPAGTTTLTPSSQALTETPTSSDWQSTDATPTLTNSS

pKi (CDK8/Cyclin C): 6.92
GI50 (MV4-11): 2530 nM
SMILES: Cc1cc(-c2cncc(Cl)c2N2CCC3(CCNC3=O)CC2)sc1C=O

pKi (CDK8/Cyclin C): 8.00
GI50 (MV4-11): 650 nM
SMILES: Cc1csc(-c2cncc(Cl)c2N2CCC3(CCNC3=O)CC2)c1

pKi (CDK8/Cyclin C): 7.34
GI50 (MV4-11): 5150 nM
SMILES: CC(C)(C)OC(=O)N1CCN(Cc2ccc(-c3cncc(Cl)c3N3CCC4(CCNC4=O)CC3)s2)CC1

pKi (CDK8/Cyclin C): 7.52
GI50 (MV4-11): 900 nM
SMILES: Cn1cccc1-c1cncc(Cl)c1N1CCC2(CCNC2=O)CC1

pKi (CDK8/Cyclin C): 7.85
GI50 (MV4-11): 1050 nM
SMILES: O=C1NCCC12CCN(c1c(Cl)cncc1-c1cc[nH]c1)CC2

pKi (CDK8/Cyclin C): 8.10
GI50 (MV4-11): 910 nM
SMILES: Cc1ccsc1-c1cncc(Cl)c1N1CCC2(CCNC2=O)CC1

half-life [1]: 4.41 h
Vd [2]: 1.32 L/kg
Tmax [3]: 3 min
Cmax [4]: 11.1 µM
Vd [5]: 1.6 L/kg
pKi (CDK8/Cyclin C): 8.15
AUC at 24 h [6]: 18.4 µM·h
half-life [7]: 10.1 h
bioavailability [8]: 26%
AUC at 24 h [9]: 19.5 µM·h
Cmax [10]: 1.68 µM
half-life [11]: 1.67 h
Tmax [12]: 9 min
half-life [13]: 0.88 h
Cmax [14]: 4.96 µM
clearance [15]: 33.3 mL/min/kg
GI50 (MV4-11): 160 nM
clearance [16]: 13.2 mL/min/kg
AUC at 24 h [17]: 3.4 µM·h
AUC at 24 h [18]: 2.4 µM·h
Cmax [19]: 1.35 µM
Tmax [20]: 5 h
Tmax [21]: 0.18 h
bioavailability [22]: 28%
SMILES: Nc1ncc(-c2cc3ccccc3s2)c(N2CCC3(CCNC3=O)CC2)c1Cl

pKi (CDK8/Cyclin C): 6.73
GI50 (MV4-11): 5150 nM
SMILES: O=Cc1cc(-c2cncc(Cl)c2N2CCC3(CCNC3=O)CC2)co1

pKi (CDK8/Cyclin C): 6.88
GI50 (MV4-11): 3370 nM
SMILES: O=C1NCCC12CCN(c1c(Cl)cncc1-c1ccc(CN3CCCC3)s1)CC2

pKi (CDK8/Cyclin C): 8.00
GI50 (MV4-11): 480 nM
SMILES: O=C1NCCC12CCN(c1c(Cl)cncc1-c1cccs1)CC2

pKi (CDK8/Cyclin C): 6.60
GI50 (MV4-11): 8520 nM
SMILES: O=C1NCCC12CCN(c1c(Cl)cncc1-c1cn[nH]c1)CC2

Activity [23]: inactive
Activity [24]: inactive
pKi (CDK8/Cyclin C): 8.30
GI50 (MV4-11): 960 nM
Activity [25]: 62%
Activity [26]: 74%
Activity [27]: inactive
SMILES: O=C1NCCC12CCN(c1c(Cl)cncc1-c1ccc(-c3ccccc3)s1)CC2

pKi (CDK8/Cyclin C): 7.38
GI50 (MV4-11): 750 nM
SMILES: O=C1NCCC12CCN(c1c(Cl)cncc1-c1ccoc1)CC2

pKi (CDK8/Cyclin C): 7.09
GI50 (MV4-11): 5190 nM
SMILES: O=Cc1ccc(-c2cncc(Cl)c2N2CCC3(CCNC3=O)CC2)o1

pKi (CDK8/Cyclin C): 7.59
GI50 (MV4-11): 940 nM
SMILES: O=C1NCCC12CCN(c1c(Cl)cncc1-c1ccco1)CC2

pKi (CDK8/Cyclin C): 7.66
GI50 (MV4-11): 4950 nM
SMILES: Cc1ccc(-c2cncc(Cl)c2N2CCC3(CCNC3=O)CC2)o1

GI50 (MV4-11): 50 nM
SMILES: Cn1ncc2cc(-c3cnc(N)c(Cl)c3N3CCC4(CCNC4=O)CC3)ccc21

pKi (CDK8/Cyclin C): 7.85
GI50 (MV4-11): 560 nM
SMILES: O=C1NCCC12CCN(c1c(Cl)cncc1-c1ccc(Cl)s1)CC2

pKi (CDK8/Cyclin C): 7.44
GI50 (MV4-11): 2970 nM
SMILES: CCOCOCc1ccc(-c2cncc(Cl)c2N2CCC3(CCNC3=O)CC2)o1

pKi (CDK8/Cyclin C): 8.00
GI50 (MV4-11): 650 nM
SMILES: Cc1ccc(-c2cncc(Cl)c2N2CCC3(CCNC3=O)CC2)s1

pKi (CDK8/Cyclin C): 7.18
GI50 (MV4-11): 1440 nM
SMILES: CC(=O)c1ccc(-c2cncc(Cl)c2N2CCC3(CCNC3=O)CC2)s1

pKi (CDK8/Cyclin C): 7.49
GI50 (MV4-11): 2960 nM
SMILES: O=C1NCCC12CCN(c1c(Cl)cncc1-c1ccc(CN3CCOCC3)s1)CC2

pKi (CDK8/Cyclin C): 5.76
GI50 (MV4-11): 28700 nM
SMILES: O=Cc1sccc1-c1cncc(Cl)c1N1CCC2(CCNC2=O)CC1

pKi (CDK8/Cyclin C): 6.64
GI50 (MV4-11): 5530 nM
SMILES: Cn1cc(-c2cncc(Cl)c2N2CCC3(CCNC3=O)CC2)cn1

pKi (CDK8/Cyclin C): 7.03
GI50 (MV4-11): 6140 nM
SMILES: O=C1NCCC12CCN(c1c(Cl)cncc1-c1cnn(C(F)F)c1)CC2

pKi (CDK8/Cyclin C): 6.97
GI50 (MV4-11): 4010 nM
SMILES: O=C1NCCC12CCN(c1c(Cl)cncc1-c1ccc(CN3CCCCC3)s1)CC2

pKi (CDK8/Cyclin C): 7.17
GI50 (MV4-11): 750 nM
SMILES: O=Cc1ccc(-c2cncc(Cl)c2N2CCC3(CCNC3=O)CC2)s1

pKi (CDK8/Cyclin C): 7.74
GI50 (MV4-11): 190 nM
SMILES: O=C1NCCC12CCN(c1c(Cl)cncc1-c1ccsc1)CC2

pKi (CDK8/Cyclin C): 7.28
GI50 (MV4-11): 730 nM
SMILES: O=Cc1cc(-c2cncc(Cl)c2N2CCC3(CCNC3=O)CC2)cs1

pKi (CDK8/Cyclin C): 6.07
GI50 (MV4-11): 27100 nM
SMILES: O=Cc1cscc1-c1cncc(Cl)c1N1CCC2(CCNC2=O)CC1

pKi (CDK8/Cyclin C): 5.33
GI50 (MV4-11): > 100000 nM
SMILES: CC(=O)c1sccc1-c1cncc(Cl)c1N1CCC2(CCNC2=O)CC1
